We go through ten compounds from ChEMBL document CHEMBL4130443, “Targeting breast cancer stem cells by novel HDAC3-selective inhibitors” (Eur J Med Chem, 2017).

Assay [1] addresses T1, Histone deacetylase 1 (Homo sapiens, UniProt Q13547). In words: Inhibition of human HDAC1 using p53 (379 to 382 residues) derived fluorogenic peptide RHKKAc.
Assay [2] addresses T2, Histone deacetylase 2 (Homo sapiens, UniProt Q92769). Kind of assay: Inhibition of human HDAC2 using p53 (379 to 382 residues) derived fluorogenic peptide RHKKAc.
Assay [3] addresses Histone deacetylase 3/Nuclear receptor corepressor 2 (HDAC3/NCoR2) (Homo sapiens, UniProt O15379). Kind of assay: Inhibition of human HDAC3/NCOR2 using p53 (379 to 382 residues) derived fluorogenic peptide RHKKAc. The assay is classed as protein-complex assay.
The target of assay [4] is Histone deacetylase 3/Nuclear receptor corepressor 2 (HDAC3/NCoR2) (Homo sapiens) (UniProt O15379+Q9Y618). Kind of assay: Inhibition of human HDAC3/NCOR2 at 1 uM using p53 (379 to 382 residues) derived fluorogenic peptide RHKKAc. Format: protein-complex assay. The method in brief:
(§1)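 Isoform profiling run by a commercial vendor with compounds at 1 µM. Values are percent inhibition, each the average of two determinations.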

Assay [5] concerns the target T2, Histone deacetylase 2. Kind of assay: Inhibition of human HDAC2 at 1 uM using p53 (379 to 382 residues) derived fluorogenic peptide RHKKAc. A digest of the protocol:
as §1

Assay [6] concerns the target T1, Histone deacetylase 1. Kind of assay: Inhibition of human HDAC1 at 1 uM using p53 (379 to 382 residues) derived fluorogenic peptide RHKKAc. A digest of the protocol: as §1

Active and inactive are the calls of the source. The calls are words filed in the database; no cut-off is given here. Some results are limits rather than exact numbers.

T2 sequence (Q92769 whole entry, the tested form may be a part): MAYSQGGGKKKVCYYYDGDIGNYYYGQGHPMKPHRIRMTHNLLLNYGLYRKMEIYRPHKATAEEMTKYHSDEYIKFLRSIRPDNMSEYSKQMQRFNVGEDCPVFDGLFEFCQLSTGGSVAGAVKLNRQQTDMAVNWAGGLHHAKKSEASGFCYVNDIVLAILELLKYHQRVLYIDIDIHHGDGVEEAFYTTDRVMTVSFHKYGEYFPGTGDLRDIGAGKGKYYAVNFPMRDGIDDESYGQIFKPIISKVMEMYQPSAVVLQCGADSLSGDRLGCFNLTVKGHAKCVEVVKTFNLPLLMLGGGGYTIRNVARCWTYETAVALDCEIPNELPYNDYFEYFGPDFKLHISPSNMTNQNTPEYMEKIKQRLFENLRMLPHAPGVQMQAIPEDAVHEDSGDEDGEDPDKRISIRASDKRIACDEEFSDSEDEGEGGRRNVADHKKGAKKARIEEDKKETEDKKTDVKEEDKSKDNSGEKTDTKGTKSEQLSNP
T1 sequence (Q13547 whole entry, the tested form may be a part): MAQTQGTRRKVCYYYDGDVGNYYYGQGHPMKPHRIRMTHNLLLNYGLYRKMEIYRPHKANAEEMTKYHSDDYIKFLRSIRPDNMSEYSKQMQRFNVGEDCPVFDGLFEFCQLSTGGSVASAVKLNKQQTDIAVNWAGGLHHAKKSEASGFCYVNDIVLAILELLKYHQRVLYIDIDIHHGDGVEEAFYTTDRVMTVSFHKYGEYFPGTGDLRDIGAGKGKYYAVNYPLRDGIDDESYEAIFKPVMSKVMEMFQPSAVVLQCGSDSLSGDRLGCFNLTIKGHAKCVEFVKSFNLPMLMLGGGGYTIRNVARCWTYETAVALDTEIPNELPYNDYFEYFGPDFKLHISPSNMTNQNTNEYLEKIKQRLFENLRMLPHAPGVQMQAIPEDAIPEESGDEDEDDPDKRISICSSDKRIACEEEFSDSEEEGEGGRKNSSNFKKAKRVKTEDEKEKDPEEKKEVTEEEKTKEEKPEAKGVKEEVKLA
Chain of Histone deacetylase 3/Nuclear receptor corepressor 2 (HDAC3/NCoR2) (O15379 whole entry, the tested form may be a part): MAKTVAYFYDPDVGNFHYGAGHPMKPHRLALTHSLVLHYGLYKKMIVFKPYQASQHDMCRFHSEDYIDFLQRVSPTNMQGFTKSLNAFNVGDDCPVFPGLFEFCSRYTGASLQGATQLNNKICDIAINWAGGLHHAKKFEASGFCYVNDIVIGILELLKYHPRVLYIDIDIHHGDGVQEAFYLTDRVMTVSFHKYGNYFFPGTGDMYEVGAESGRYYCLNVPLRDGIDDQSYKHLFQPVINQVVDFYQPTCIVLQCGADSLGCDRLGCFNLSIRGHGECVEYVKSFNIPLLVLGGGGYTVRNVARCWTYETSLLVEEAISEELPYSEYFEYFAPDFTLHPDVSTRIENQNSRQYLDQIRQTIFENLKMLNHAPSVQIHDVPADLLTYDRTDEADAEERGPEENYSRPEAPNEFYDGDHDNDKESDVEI
Chain of Histone deacetylase 3/Nuclear receptor corepressor 2 (HDAC3/NCoR2) (Q9Y618 whole entry, further chain, the tested form may be a part): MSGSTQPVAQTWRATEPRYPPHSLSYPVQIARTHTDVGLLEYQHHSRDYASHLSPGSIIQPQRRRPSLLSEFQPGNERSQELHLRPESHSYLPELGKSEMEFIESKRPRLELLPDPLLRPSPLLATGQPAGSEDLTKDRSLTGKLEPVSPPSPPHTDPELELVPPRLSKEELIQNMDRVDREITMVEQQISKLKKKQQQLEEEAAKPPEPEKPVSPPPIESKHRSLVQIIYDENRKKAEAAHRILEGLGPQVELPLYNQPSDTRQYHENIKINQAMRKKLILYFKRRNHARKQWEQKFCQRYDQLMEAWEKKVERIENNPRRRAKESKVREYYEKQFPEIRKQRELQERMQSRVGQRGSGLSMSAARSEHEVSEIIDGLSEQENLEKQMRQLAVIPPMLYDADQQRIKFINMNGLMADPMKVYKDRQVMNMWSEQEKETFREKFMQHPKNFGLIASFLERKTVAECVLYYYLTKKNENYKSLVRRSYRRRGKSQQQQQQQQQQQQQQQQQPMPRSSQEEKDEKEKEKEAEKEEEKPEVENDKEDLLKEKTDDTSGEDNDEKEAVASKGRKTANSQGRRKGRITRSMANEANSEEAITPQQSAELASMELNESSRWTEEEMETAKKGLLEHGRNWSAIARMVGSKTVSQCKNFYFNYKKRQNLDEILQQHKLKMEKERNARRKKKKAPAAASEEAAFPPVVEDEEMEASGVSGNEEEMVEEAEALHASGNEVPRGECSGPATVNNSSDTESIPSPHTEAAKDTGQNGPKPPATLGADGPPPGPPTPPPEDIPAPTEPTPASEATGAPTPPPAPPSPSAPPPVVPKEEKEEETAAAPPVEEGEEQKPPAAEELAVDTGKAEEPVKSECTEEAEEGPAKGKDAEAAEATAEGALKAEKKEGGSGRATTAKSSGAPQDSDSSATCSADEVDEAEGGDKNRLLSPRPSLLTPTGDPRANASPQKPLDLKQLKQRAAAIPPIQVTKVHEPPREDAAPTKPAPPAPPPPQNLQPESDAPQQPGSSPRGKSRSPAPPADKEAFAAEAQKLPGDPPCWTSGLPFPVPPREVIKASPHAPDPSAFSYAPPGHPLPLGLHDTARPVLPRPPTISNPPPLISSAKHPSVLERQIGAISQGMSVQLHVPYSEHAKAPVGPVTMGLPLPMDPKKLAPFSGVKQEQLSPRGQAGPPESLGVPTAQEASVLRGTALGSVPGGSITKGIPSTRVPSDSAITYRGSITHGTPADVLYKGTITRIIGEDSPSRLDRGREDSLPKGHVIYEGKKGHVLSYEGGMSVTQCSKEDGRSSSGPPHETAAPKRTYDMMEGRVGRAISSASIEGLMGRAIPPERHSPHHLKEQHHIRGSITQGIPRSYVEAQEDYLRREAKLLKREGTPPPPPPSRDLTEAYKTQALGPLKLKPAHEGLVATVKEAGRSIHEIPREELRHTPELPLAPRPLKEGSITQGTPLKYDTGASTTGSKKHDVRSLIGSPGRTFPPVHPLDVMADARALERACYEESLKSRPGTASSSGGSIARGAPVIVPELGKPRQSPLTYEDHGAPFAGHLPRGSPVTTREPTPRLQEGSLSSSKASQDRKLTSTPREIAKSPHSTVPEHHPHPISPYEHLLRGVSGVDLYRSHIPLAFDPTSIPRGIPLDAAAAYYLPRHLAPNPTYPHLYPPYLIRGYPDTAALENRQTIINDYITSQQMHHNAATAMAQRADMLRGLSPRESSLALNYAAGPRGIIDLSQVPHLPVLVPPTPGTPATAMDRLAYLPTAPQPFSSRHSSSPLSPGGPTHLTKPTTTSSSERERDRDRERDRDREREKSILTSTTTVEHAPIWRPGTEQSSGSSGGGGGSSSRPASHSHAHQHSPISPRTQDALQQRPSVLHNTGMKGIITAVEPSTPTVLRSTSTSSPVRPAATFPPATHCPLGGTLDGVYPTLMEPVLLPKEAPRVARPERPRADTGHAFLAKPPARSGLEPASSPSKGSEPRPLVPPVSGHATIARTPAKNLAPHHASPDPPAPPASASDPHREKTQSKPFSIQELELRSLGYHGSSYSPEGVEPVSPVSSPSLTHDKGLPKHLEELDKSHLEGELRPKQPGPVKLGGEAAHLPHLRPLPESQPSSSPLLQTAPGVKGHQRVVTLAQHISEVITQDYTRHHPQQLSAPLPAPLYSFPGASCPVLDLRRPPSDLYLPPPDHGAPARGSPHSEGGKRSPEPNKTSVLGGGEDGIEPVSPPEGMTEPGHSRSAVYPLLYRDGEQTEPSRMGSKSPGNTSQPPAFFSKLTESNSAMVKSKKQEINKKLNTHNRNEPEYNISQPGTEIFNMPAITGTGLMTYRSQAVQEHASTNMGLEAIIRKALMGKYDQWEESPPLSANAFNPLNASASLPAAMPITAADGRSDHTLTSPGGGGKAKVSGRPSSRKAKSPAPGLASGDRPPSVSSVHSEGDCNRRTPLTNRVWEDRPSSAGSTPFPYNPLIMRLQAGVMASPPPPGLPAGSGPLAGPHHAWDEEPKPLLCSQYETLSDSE

As to `CC[C@H](C(=O)Nc1ccc(C(=O)Nc2ccc(F)cc2N)nc1)c1ccccc1`, the IC50 – broadly, the point on the concentration scale where inhibition reaches its midpoint – at Histone deacetylase 1 [1] turned out to be 610 nM; against Histone deacetylase 2 [2] it was 4200 nM; in assay [3], 530 nM.
For `Nc1cc(F)ccc1NC(=O)c1ccc(NC(=O)Cc2ccc(C(F)(F)F)cc2)cn1`, in that order: more than 10000 nM, more than 10000 nM and more than 10000 nM.
For `Nc1cc(F)ccc1NC(=O)c1ccc(NC(=O)[C@@H]2C[C@@H]2c2ccccc2)cc1` (relative stereo), in that order: 1300 nM, 2100 nM and 200 nM.
For `Nc1cc(F)ccc1NC(=O)c1ccc(NC(=O)CCc2ccccc2)cn1`, the IC50 against Histone deacetylase 1 [1] is 1300 nM; at Histone deacetylase 2 [2], 7800 nM; in assay [3], more than 10000 nM. Further, the inhibition entry (in assay [4]; at Histone deacetylase 2 [5]; on Histone deacetylase 1 [6]) was “inactive” in each case.
For the compound `CC(C)[C@@H](C(=O)Nc1ccc(C(=O)Nc2ccc(F)cc2N)cn1)c1ccccc1`, the IC50 is more than 10000 nM at Histone deacetylase 1 [1], 8400 nM against Histone deacetylase 2 [2] and 1700 nM in assay [3].
As for `Nc1cc(F)ccc1NC(=O)c1ccc(NC(=O)Cc2ccccc2)cn1`, the IC50 was 1100 nM against Histone deacetylase 1 [1], 2000 nM at Histone deacetylase 2 [2] and 520 nM in assay [3].
For `Nc1cc(F)ccc1NC(=O)c1ccc(NC(=O)Cc2ccc(F)cc2)cc1`, in that order: 5500 nM, 2700 nM and 200 nM.
Consider `Nc1cc(F)ccc1NC(=O)c1ccc(NC(=O)CCc2ccccc2)cc1`, for which the IC50 on Histone deacetylase 1 [1] amounted to 1200 nM; against Histone deacetylase 2 [2], 1100 nM; in assay [3], 800 nM.
On the same counts, the results for `Nc1cc(F)ccc1NC(=O)c1ccc(NC(=O)Cc2ccc(F)cc2)cn1` are 370 nM, 3000 nM and 390 nM.
For `Nc1cc(F)ccc1NC(=O)c1ccc(NC(=O)C2CC2c2ccccc2)cn1` (stereo not drawn), in that order: 1200 nM, 4900 nM and 1000 nM.
